Data reported in ChEMBL document CHEMBL1129034, “Novel N6-(substituted-phenylcarbamoyl)adenosine-5'-uronamides as potent agonists for A3 adenosine receptors” (J Med Chem, 1996).

Legend:
[1] = target: Adenosine receptors; A1 & A3 (Rattus norvegicus) (UniProt P25099+P28647); experiment: Selectivity, ratio between A1 receptor binding affinity / A3 receptor binding affinity; assay type: protein assay
[2] = target: T1, Adenosine receptor A1 (Rattus norvegicus, UniProt P25099); experiment: Displacement of [3H]CHA from Adenosine A1 receptor in rat brain homogenates; assay type: tissue-based
T1 sequence (P25099 whole entry): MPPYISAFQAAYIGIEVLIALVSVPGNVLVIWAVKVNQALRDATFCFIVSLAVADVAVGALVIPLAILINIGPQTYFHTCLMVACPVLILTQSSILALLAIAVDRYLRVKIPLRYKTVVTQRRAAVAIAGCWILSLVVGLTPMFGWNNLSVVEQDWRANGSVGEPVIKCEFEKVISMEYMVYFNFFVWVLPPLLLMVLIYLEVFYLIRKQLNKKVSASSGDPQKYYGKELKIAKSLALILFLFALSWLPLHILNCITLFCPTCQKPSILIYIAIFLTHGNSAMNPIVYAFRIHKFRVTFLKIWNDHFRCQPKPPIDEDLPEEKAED

[3] = target: Adenosine receptor A2a and A3 (Rattus norvegicus) (UniProt P30543+P28647); experiment: Selectivity, ratio between A2A receptor binding affinity / A3 receptor binding affinity; assay type: protein assay
[4] = target: Adenosine receptor A2a (Rattus norvegicus, UniProt P30543); experiment: Displacement of [3H]-CGS- 21680 from Adenosine A2A receptor in rat striatal homogenates
In short: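 Rat striatal homogenates labelled with [3H]CGS 21680 for A2A; IC50 by probit analysis over at least six concentrations, Ki via Cheng-Prusoff using Kd 18.5 nM; n = 3-4, Ki ± SEM in nM.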

[5] = target: T2, Adenosine receptor A3 (Rattus norvegicus, UniProt P28647); experiment: Displacement of [125I]AB-MECA from cloned rat Adenosine A3 receptor in stably transfected CHO cells; assay type: cell-based
T2 sequence (P28647 whole entry): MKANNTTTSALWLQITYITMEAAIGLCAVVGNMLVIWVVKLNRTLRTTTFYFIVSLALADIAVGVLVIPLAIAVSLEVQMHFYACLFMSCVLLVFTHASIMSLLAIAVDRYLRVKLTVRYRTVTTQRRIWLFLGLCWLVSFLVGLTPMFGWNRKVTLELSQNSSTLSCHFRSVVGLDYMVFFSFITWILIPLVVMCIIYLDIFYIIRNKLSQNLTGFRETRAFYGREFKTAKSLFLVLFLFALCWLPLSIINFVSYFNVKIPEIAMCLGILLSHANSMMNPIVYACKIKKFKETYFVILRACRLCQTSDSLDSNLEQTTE
In short: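 Membranes from CHO cells stably expressing rat A3 receptor, labelled with [125I]AB-MECA; IC50 by probit analysis from at least six concentrations, converted to Ki by Cheng-Prusoff with Kd 1.48 nM; n = 3, Ki ± SEM in nM.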

Chain of Adenosine receptor A2a and A3 (Rattus norvegicus) (P30543 whole entry, looked up, one chain of several): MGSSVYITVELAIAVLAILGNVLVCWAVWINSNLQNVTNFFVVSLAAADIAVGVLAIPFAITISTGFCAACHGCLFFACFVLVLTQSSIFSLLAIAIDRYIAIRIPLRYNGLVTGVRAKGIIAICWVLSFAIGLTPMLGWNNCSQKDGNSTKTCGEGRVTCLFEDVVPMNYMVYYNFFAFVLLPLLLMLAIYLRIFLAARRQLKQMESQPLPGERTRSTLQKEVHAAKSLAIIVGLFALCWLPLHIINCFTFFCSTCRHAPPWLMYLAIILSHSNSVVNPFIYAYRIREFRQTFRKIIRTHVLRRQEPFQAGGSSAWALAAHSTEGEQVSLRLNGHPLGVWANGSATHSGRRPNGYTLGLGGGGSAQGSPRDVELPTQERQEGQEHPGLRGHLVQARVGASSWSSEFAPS
Chain of Adenosine receptor A2a (P30543 whole entry): as the sequence (P30543 whole entry, looked up, one chain of several) above

CCNC(=O)[C@H]1OC(n2cnc3c(NC(=O)Nc4cccc(C(F)(F)F)c4)ncnc32)[C@H](O)[C@@H]1O (some centres undefined)
Selectivity [1]: 9.1 | Ki [2]: 700 nM | Selectivity [3]: 30 | Ki [4]: 2300 nM | Ki [5]: 77 nM

CCNC(=O)[C@H]1O[C@@H](n2cnc3c(NC(=O)Nc4ccccc4F)ncnc32)[C@H](O)[C@@H]1O
Selectivity [1]: 2.2 | Ki [2]: 77 nM | Selectivity [3]: 15 | Ki [4]: 528 nM | Ki [5]: 34 nM

CCNC(=O)[C@H]1O[C@@H](n2cnc3c(NC(=O)Nc4ccccc4)ncnc32)[C@H](O)[C@@H]1O
Selectivity [1]: 2.8 | Ki [2]: 110 nM | Selectivity [3]: 140 | Ki [4]: 5360 nM | Ki [5]: 39 nM

CCNC(=O)[C@H]1O[C@@H](n2cnc3c(NC(=O)Nc4ccc(I)cc4)ncnc32)[C@H](O)[C@@H]1O
Selectivity [1]: 0.6 | Ki [2]: 64 nM | Selectivity [3]: 5.6 | Ki [4]: 561 nM | Ki [5]: 101 nM

CCNC(=O)[C@H]1OC(n2cnc3c(NC(=O)Nc4ccc(C(F)(F)F)cc4)ncnc32)[C@H](O)[C@@H]1O (some centres undefined)
Selectivity [1]: 4.9 | Ki [2]: 739 nM | Selectivity [3]: 32 | Ki [4]: 4830 nM | Ki [5]: 150 nM

CCNC(=O)[C@H]1O[C@@H](n2cnc3c(NC(=O)Nc4ccc(C)cc4)ncnc32)[C@H](O)[C@@H]1O
Selectivity [1]: 3.8 | Ki [2]: 124 nM | Selectivity [3]: 11 | Ki [4]: 351 nM | Ki [5]: 32.3 nM

CNC(=O)[C@H]1O[C@@H](n2cnc3c(NC(=O)Nc4cccc(Cl)c4)ncnc32)[C@H](O)[C@@H]1O
Selectivity [1]: 4.8 | Ki [2]: 550 nM | Selectivity [3]: 58 | Ki [4]: 6700 nM | Ki [5]: 115 nM

CCNC(=O)[C@H]1O[C@@H](n2cnc3c(NC(=O)Nc4ccccc4Cl)ncnc32)[C@H](O)[C@@H]1O
Selectivity [1]: 15 | Ki [2]: 111 nM | Selectivity [3]: 180 | Ki [4]: 1340 nM | Ki [5]: 7.4 nM

CCNC(=O)[C@H]1O[C@@H](n2cnc3c(NC(=O)Nc4ccc(F)cc4)ncnc32)[C@H](O)[C@@H]1O
Selectivity [1]: 4.4 | Ki [2]: 85 nM | Selectivity [3]: 72 | Ki [4]: 1380 nM | Ki [5]: 19 nM

CCNC(=O)[C@H]1O[C@@H](n2cnc3c(NC(=O)Nc4ccc(Cl)cc4)ncnc32)[C@H](O)[C@@H]1O
Selectivity [1]: 0.6 | Ki [2]: 72 nM | Selectivity [3]: 13 | Ki [4]: 1490 nM | Ki [5]: 114 nM

CNC(=O)[C@H]1O[C@@H](n2cnc3c(NC(=O)Nc4ccc(OC)cc4)ncnc32)[C@H](O)[C@@H]1O
Selectivity [1]: 8.8 | Ki [2]: 491 nM | Selectivity [3]: 160 | Ki [4]: 8750 nM | Ki [5]: 56 nM

CCNC(=O)[C@H]1O[C@@H](n2cnc3c(NC(=O)Nc4cccc(F)c4)ncnc32)[C@H](O)[C@@H]1O
Selectivity [1]: 2.6 | Ki [2]: 103 nM | Selectivity [3]: 16 | Ki [4]: 611 nM | Ki [5]: 39 nM

CCNC(=O)[C@H]1O[C@@H](n2cnc3c(NC(=O)Nc4cccc(Br)c4)ncnc32)[C@H](O)[C@@H]1O
Selectivity [1]: 0.9 | Ki [2]: 252 nM | Selectivity [3]: 1 | Ki [4]: 286 nM | Ki [5]: 275 nM

CCNC(=O)[C@H]1O[C@@H](n2cnc3c(NC(=O)Nc4ccccc4OC)ncnc32)[C@H](O)[C@@H]1O
Selectivity [1]: 2.4 | Ki [2]: 73 nM | Selectivity [3]: 38 | Ki [4]: 1160 nM | Ki [5]: 30 nM

CCNC(=O)[C@H]1O[C@@H](n2cnc3c(NC(=O)Nc4ccccc4I)ncnc32)[C@H](O)[C@@H]1O
Selectivity [1]: 5.6 | Ki [2]: 179 nM | Selectivity [3]: 14 | Ki [4]: 440 nM | Ki [5]: 32 nM

CCNC(=O)[C@H]1O[C@@H](n2cnc3c(NC(=O)Nc4ccccc4C(F)(F)F)ncnc32)[C@H](O)[C@@H]1O
Selectivity [1]: 7.4 | Ki [2]: 384 nM | Selectivity [3]: 190 | Ki [4]: 10000 nM | Ki [5]: 54 nM

CCNC(=O)[C@H]1O[C@@H](n2cnc3c(NC(=O)NC(C)(C)C)ncnc32)[C@H](O)[C@@H]1O
Selectivity [1]: 0.75 | Ki [2]: 1440 nM | Selectivity [3]: 1.9 | Ki [4]: 3670 nM | Ki [5]: 1930 nM

CCCCCCCCNC(=O)Nc1ncnc2c1ncn2[C@@H]1O[C@H](C(=O)NCC)[C@@H](O)[C@H]1O
Selectivity [1]: 1.4 | Ki [2]: 448 nM | Selectivity [3]: 9.4 | Ki [4]: 3070 nM | Ki [5]: 326 nM

CCNC(=O)[C@H]1O[C@@H](n2cnc3c(NC(=O)Nc4cccc(OC)c4)ncnc32)[C@H](O)[C@@H]1O
Selectivity [1]: 2.7 | Ki [2]: 113 nM | Selectivity [3]: 92 | Ki [4]: 3860 nM | Ki [5]: 42 nM

CCNC(=O)[C@H]1O[C@@H](n2cnc3c(NC(=O)Nc4cccc(I)c4)ncnc32)[C@H](O)[C@@H]1O
Selectivity [1]: 0.5 | Selectivity [3]: 130 | Ki [4]: 3940 nM | Ki [5]: 30 nM

CCNC(=O)[C@H]1O[C@@H](n2cnc3c(NC(=O)Nc4cccc(Cl)c4)ncnc32)[C@H](O)[C@@H]1O
Selectivity [1]: 10 | Ki [2]: 45 nM | Selectivity [3]: 96 | Ki [4]: 420 nM | Ki [5]: 4.4 nM

CCNC(=O)[C@H]1O[C@@H](n2cnc3c(NC(=O)Nc4ccc(OC)cc4)ncnc32)[C@H](O)[C@@H]1O
Selectivity [1]: 4.9 | Ki [2]: 33 nM | Selectivity [3]: 510 | Ki [4]: 3360 nM | Ki [5]: 6.6 nM
